Laboratory results reported in ChEMBL document CHEMBL1153829, “Exploiting chemical libraries, structure, and genomics in the search for kinase inhibitors” (Science, 1998).
Activity calls are given as the source filed them.

Legend:
Assay type in all cases: functional, organism-based
Conditions in all cases: 25 M
[1] = system: Saccharomyces cerevisiae; assay: Induction of PGM2 gene expression in delta snq2, delta pdr5 and delta erg6 knock out yeast YRP1 at 25 µM after 2 hrs by high-density oligonucleotide array
Outline: (§1)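 Drug-sensitized yeast strain grown to late logarithmic phase, then exposed to 25 μM inhibitor for 2 h. Polyadenylated mRNA was isolated and converted to biotin-labeled cRNA, which was hybridized to a set of four arrays carrying over 260,000 25-nucleotide oligomers. Transcripts changing more than twofold were scored, from triplicate hybridizations in each of two independent experiments.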

[2] = system: Saccharomyces cerevisiae; assay: Effect on PGM2 gene expression in delta snq2, delta pdr5 and delta erg6 knock out yeast YRP1 assessed as change in mRNA level at 25 µM after 2 hrs by high-density oligonucleotide array
Outline: (§2)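 Drug-sensitized S. cerevisiae cultures grown to late logarithmic phase, then exposed to 25 μM inhibitor for 2 h. Polyadenylated mRNA isolated, converted to biotin-labeled cRNA and hybridized to a set of four high-density arrays carrying more than 260,000 25-nucleotide oligomers. Transcripts scored as changed when they shifted more than twofold in triplicate hybridizations for each of two independent experiments.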

[3] = system: Saccharomyces cerevisiae; assay: Downregulation of EGT2 mRNA expression in delta snq2, delta pdr5 and delta erg6 knock out yeast YRP1 at 25 µM after 2 hrs by high-density oligonucleotide array; outline: as §2
[4] = system: Saccharomyces cerevisiae; assay: Effect on CYC3 gene expression in delta snq2, delta pdr5 and delta erg6 knock out yeast YRP1 bearing cdc28-4 mutant allele assessed as change in mRNA level at 25 µM after 2 hrs by high-density oligonucleotide array
[5] = system: Saccharomyces cerevisiae; assay: Induction of ALD4 gene expression in delta snq2, delta pdr5 and delta erg6 knock out yeast YRP1 at 25 µM after 2 hrs by high-density oligonucleotide array; outline: as §2
[6] = system: Saccharomyces cerevisiae; assay: Effect on YGL179C gene expression in delta snq2, delta pdr5 and delta erg6 knock out yeast YRP1 assessed as change in mRNA level at 25 µM after 2 hrs by high-density oligonucleotide array; outline: as §2
[7] = system: Saccharomyces cerevisiae; assay: Effect on ACH1 gene expression in delta snq2, delta pdr5 and delta erg6 knock out yeast YRP1 bearing cdc28-4 mutant allele assessed as change in mRNA level at 25 µM after 2 hrs by high-density oligonucleotide array
[8] = system: Saccharomyces cerevisiae; assay: Induction of PCK1 gene expression in delta snq2, delta pdr5 and delta erg6 knock out yeast YRP1 at 25 µM after 2 hrs by high-density oligonucleotide array; outline: as §1
[9] = system: Saccharomyces cerevisiae; assay: Effect on YGL121C gene expression in delta snq2, delta pdr5 and delta erg6 knock out yeast YRP1 bearing cdc28-4 mutant allele assessed as change in mRNA level at 25 µM after 2 hrs by high-density oligonucleotide array
[10] = system: Saccharomyces cerevisiae; assay: Effect on YOR248W gene expression in delta snq2, delta pdr5 and delta erg6 knock out yeast YRP1 bearing cdc28-4 mutant allele assessed as change in mRNA level at 25 µM after 2 hrs by high-density oligonucleotide array
[11] = system: Saccharomyces cerevisiae; assay: Upregulation of PDR10 gene expression in delta snq2, delta pdr5 and delta erg6 knock out yeast YRP1 at 25 µM after 2 hrs by high-density oligonucleotide array; outline: as §1
[12] = system: Saccharomyces cerevisiae; assay: Increase in YBR296c mRNA level in delta snq2, delta pdr5 and delta erg6 knock out yeast YRP1 at 25 µM after 2 hrs by high-density oligonucleotide array; outline: as §2
[13] = system: Saccharomyces cerevisiae; assay: Increase in CTT1 mRNA level in delta snq2, delta pdr5 and delta erg6 knock out yeast YRP1 at 25 µM after 2 hrs by high-density oligonucleotide array; outline: as §2
[14] = system: Saccharomyces cerevisiae; assay: Upregulation of YDL223c gene expression in delta snq2, delta pdr5 and delta erg6 knock out yeast YRP1 at 25 µM after 2 hrs by high-density oligonucleotide array; outline: as §1
[15] = system: Saccharomyces cerevisiae; assay: Downregulation of CLB1 mRNA expression in delta snq2, delta pdr5 and delta erg6 knock out yeast YRP1 at 25 µM after 2 hrs by high-density oligonucleotide array; outline: as §2
[16] = system: Saccharomyces cerevisiae; assay: Increase in PHO80 mRNA level in delta snq2, delta pdr5 and delta erg6 knock out yeast YRP1 at 25 µM after 2 hrs by high-density oligonucleotide array; outline: as §2
[17] = system: Saccharomyces cerevisiae; assay: Upregulation of YPT53 gene expression in delta snq2, delta pdr5 and delta erg6 knock out yeast YRP1 at 25 µM after 2 hrs by high-density oligonucleotide array; outline: as §1
[18] = system: Saccharomyces cerevisiae; assay: Downregulation of HTB2 mRNA expression in delta snq2, delta pdr5 and delta erg6 knock out yeast YRP1 at 25 µM after 2 hrs by high-density oligonucleotide array; outline: as §2
[19] = system: Saccharomyces cerevisiae; assay: Increase in PHO8 mRNA level in delta snq2, delta pdr5 and delta erg6 knock out yeast YRP1 at 25 µM after 2 hrs by high-density oligonucleotide array; outline: as §2
[20] = system: Saccharomyces cerevisiae; assay: Upregulation of YER150w gene expression in delta snq2, delta pdr5 and delta erg6 knock out yeast YRP1 at 25 µM after 2 hrs by high-density oligonucleotide array; outline: as §1
[21] = system: Saccharomyces cerevisiae; assay: Effect on ZMS1 gene expression in delta snq2, delta pdr5 and delta erg6 knock out yeast YRP1 bearing cdc28-4 mutant allele assessed as change in mRNA level at 25 µM after 2 hrs by high-density oligonucleotide array
[22] = system: Saccharomyces cerevisiae; assay: Increase in PHO81 mRNA level in delta snq2, delta pdr5 and delta erg6 knock out yeast YRP1 at 25 µM after 2 hrs by high-density oligonucleotide array; outline: as §2
[23] = system: Saccharomyces cerevisiae; assay: Induction of GPH1 gene expression in delta snq2, delta pdr5 and delta erg6 knock out yeast YRP1 bearing cdc28-4 mutant allele at 25 µM after 2 hrs by high-density oligonucleotide array
Outline: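 cdc28-4 temperature-sensitive strain and its isogenic wild type were profiled at the permissive temperature of 25°C. Polyadenylated mRNA was converted to biotin-labeled cRNA and hybridized to high-density oligonucleotide arrays. Transcripts changing more than twofold were scored, from triplicate hybridizations of RNA from a single experiment.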

[24] = system: Saccharomyces cerevisiae; assay: Induction of PFK26 gene expression in delta snq2, delta pdr5 and delta erg6 knock out yeast YRP1 at 25 µM after 2 hrs by high-density oligonucleotide array; outline: as §1
[25] = system: Saccharomyces cerevisiae; assay: Induction of YAL061W gene expression in delta snq2, delta pdr5 and delta erg6 knock out yeast YRP1 at 25 µM after 2 hrs by high-density oligonucleotide array; outline: as §1
[26] = system: Saccharomyces cerevisiae; assay: Increase in HSP12 mRNA level in delta snq2, delta pdr5 and delta erg6 knock out yeast YRP1 at 25 µM after 2 hrs by high-density oligonucleotide array; outline: as §2
[27] = system: Saccharomyces cerevisiae; assay: Effect on CTS1 gene expression in delta snq2, delta pdr5 and delta erg6 knock out yeast YRP1 assessed as change in mRNA level at 25 µM after 2 hrs by high-density oligonucleotide array; outline: as §2
[28] = system: Saccharomyces cerevisiae; assay: Increase in UB14 mRNA level in delta snq2, delta pdr5 and delta erg6 knock out yeast YRP1 at 25 µM after 2 hrs by high-density oligonucleotide array; outline: as §2
[29] = system: Saccharomyces cerevisiae; assay: Effect on YLR311C gene expression in delta snq2, delta pdr5 and delta erg6 knock out yeast YRP1 bearing cdc28-4 mutant allele assessed as change in mRNA level at 25 µM after 2 hrs by high-density oligonucleotide array
[30] = system: Saccharomyces cerevisiae; assay: Upregulation of PDR15 gene expression in delta snq2, delta pdr5 and delta erg6 knock out yeast YRP1 at 25 µM after 2 hrs by high-density oligonucleotide array; outline: as §1
[31] = system: Saccharomyces cerevisiae; assay: Effect on YHR143W gene expression in delta snq2, delta pdr5 and delta erg6 knock out yeast YRP1 assessed as change in mRNA level at 25 µM after 2 hrs by high-density oligonucleotide array; outline: as §2

Measured: Activity

CC(C)n1cnc2/c(=N/c3cccc(Cl)c3)nc(NCCO)[nH]c21
active: [1] | [2] | [3] | [4] | [5] | [6] | [7] | [8] | [9] | [10] | [11] | [12] | [13] | [14] | [15] | [16] | [17] | [18] | [19] | [20] | [21] | [22] | [23] | [24] | [25] | [26] | [27] | [28] | [29] | [30] | [31]

CN1CC[C@H](c2c(O)cc(O)c3c(=O)cc(-c4ccccc4Cl)oc23)[C@H](O)C1 [ALVOCIDIB]
active: [1] | [2] | [3] | [4] | [5] | [6] | [7] | [8] | [9] | [10] | [11] | [12] | [13] | [14] | [15] | [16] | [17] | [18] | [19] | [20] | [21] | [22] | [23] | [24] | [25] | [26] | [27] | [28] | [29] | [30] | [31]
